Shown are actives, neighbours in structure and some others; about 2.2% of the full set was active somewhere.
APP 5'UTR act: activates APP 5'UTR luciferase reporter; SH-SY5Y APP 5'UTR luciferase reporter, luminescence; zero percent = DMSO vehicle wells; activation, % at 2 µM; 190,000 compounds, 1% hits;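 active = activation above a set limit, based on mean plus 3 SD of controls, cut at about 140% in these data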
NF-kB expr up: NF-kB expression increase, human neuronal cells. 190,000 compounds, 1.6% hits. fold change at 12.5 µM. NF-kB reporter expression; stronger effect = higher value. AID 1239; in the data active = fold change above about 3.3
PPC-1+TRAIL kill: PPC-1 cancer cell killing with TRAIL present. PPC-1 cells + TRAIL, ATPLite viability luminescence. cell killing (% activity), % at 4 µM or 5 µM. AID 1443. 220,000 compounds, 0.41% hits;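 active = cell killing above 50% in the first pass at 4 µM, then a duplicate retest at 5 µM averaging 50% or more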;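 also: plate controls were cells with TRAIL plus DMSO for no effect and medium-only wells lacking cells for full effect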
FLuc inh counter: inhibits firefly luciferase, flagging false hits in luciferase inhibition screens. ATPLite firefly luciferase biochemical luminescence, 10 min. P08659. 200,000 compounds, 1.5% hits. AID 1006. inhibition, % at 10 µM;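 active = inhibition above about 50% when tested at 10 µM, limit read from the data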
Target sequence (P08659 whole entry, looked up): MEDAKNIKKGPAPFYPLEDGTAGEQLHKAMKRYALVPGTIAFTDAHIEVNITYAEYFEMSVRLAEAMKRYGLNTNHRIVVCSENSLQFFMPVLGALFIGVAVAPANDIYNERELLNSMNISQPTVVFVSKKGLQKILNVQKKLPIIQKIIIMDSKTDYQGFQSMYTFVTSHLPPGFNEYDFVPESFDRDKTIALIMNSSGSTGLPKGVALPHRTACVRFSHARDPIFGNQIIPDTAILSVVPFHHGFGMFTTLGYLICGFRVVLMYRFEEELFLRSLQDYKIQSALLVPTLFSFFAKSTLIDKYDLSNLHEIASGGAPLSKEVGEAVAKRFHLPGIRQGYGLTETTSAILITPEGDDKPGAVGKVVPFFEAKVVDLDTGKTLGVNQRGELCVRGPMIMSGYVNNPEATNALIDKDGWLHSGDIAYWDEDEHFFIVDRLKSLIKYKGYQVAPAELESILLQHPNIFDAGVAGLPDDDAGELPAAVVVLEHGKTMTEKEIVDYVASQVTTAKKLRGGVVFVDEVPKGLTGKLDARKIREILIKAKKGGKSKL
TRAIL sens C8: sensitizes caspase-8 expressing cells to TRAIL | NB7+C8 cells + TRAIL, ATPlite viability luminescence | 360,000 compounds, 1% hits | inhibition (viability loss, TRAIL sensitization), % at 10 µM;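 active = compounds causing at least 50% loss of cell viability in the single-dose screen, relative to plate controls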
FLuc stim CS: affects firefly luciferase, flagging false hits in luciferase stimulation screens; ATPlite luciferase biochemical, luminescence, 10 min; 0 = ATP-free wells, 1 = DMSO control; P08659; 200,000 tested, under 10 active; activation factor at 10 µM; AID 1027;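 active = luciferase activation factor, scaled between plate controls, of at least 2 with compound at 10 µM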
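Material: luciferase plus luciferin reagent, cell-free. Medium: PBS buffer for ATP. Also added: ATP substrate, dispensed from a 10.24 µM working solution in PBS. Doses: test compounds dosed from 2 mM stocks in 100% DMSO. Incubation: 10 min post-reagent at room temperature. Technique: light output (luminescence). Read-out basis: luminescence gain marking luciferase activators.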
* = called active by the depositor; x = no result shown.

SMILES	APP 5'UTR act	NF-kB expr up	PPC-1+TRAIL kill	FLuc inh counter	TRAIL sens C8	FLuc stim CS
C/C(=N\NS(=O)(=O)c1ccccc1)c1ccc2c(c1)OCCO2	5	1.2	-5	-6	0	1.1
COc1ccc(-c2ccc(C(=O)NCc3ccc(N(C)C)cc3)c3occc23)c(C)c1	x	x	x	x	14	x
CC1=NN(c2ccccc2)C(=O)/C1=C\c1cc(C)n(-c2ccccc2)c1C	50	0.82	12	63*	25	0.4
O=C(O/N=C1\CCCc2ccccc21)c1ccc(F)cc1	15	1.5	9	87*	-2	0.1
Cn1c(=O)c(C(=O)CN2CCCCCC2)c(N)n(Cc2ccccc2)c1=O	8	0.93	7	-2	-19	1
COc1cccc([C@@H]2Oc3ccc(OC)cc3C(=O)[C@H]2O)c1	146*	5.7*	29	-4	41	1
O=C(N/N=C/c1ccc(Br)cc1)c1ccc(Br)o1	65	3.5*	16	58*	33	0.4
Cc1c(CN(C)C)c2c(n1Cc1ccccc1)C(=O)c1ccc(Br)cc1-2	4	0.96	21	-5	20	1
O=C(OCC(=O)N1CCOCC1)c1cc(F)c(F)cc1Cl	x	x	x	x	-10	x
CCn1c(-c2ccccc2)csc1=Nc1ccc(O)cc1	152*	x	15	19	17	0.8
O=C(CC1Nc2ccccc2NC1=O)c1ccccc1 (stereo unspecified)	33	2.5	21	54*	x	0.5
CC(=O)Nc1ccc(NC(=O)CSc2nnc(NC(=O)c3cccc(F)c3)s2)cc1	x	x	x	x	53*	x
N#Cc1ccccc1S(=O)(=O)N1CCNS(=O)(=O)c2ccccc21	x	x	x	x	2	x
COc1cc(Cl)cc(/C=C/c2ccc3ccccc3n2)c1OC(C)=O	155*	1.1	16	1	14	1
Cc1ccc(/C=C2\CCC(C3CCCC3)C2=O)cc1 (stereo unspecified)	157*	1.6	33	57*	6	0.4
CCOC(=O)c1c(C)c(C(=O)Nc2ccc3c(c2)OCCO3)c(C)n1C	-7	1	10	1	16	1
COc1cc(C(=O)Nc2ccc(Nc3ccccc3)cc2)cc(OC)c1OC	x	x	x	x	-10	x
C=CCOc1ccc(C=CC(=O)c2c(O)c(OC)c(OC)c(OC)c2OC)cc1	x	x	x	x	-5	x
O=C(NC(=S)Nc1ccc2c(c1)C(=O)c1ccccc1C2=O)c1ccc(F)cc1	89	3.3*	31	8	x	0.9
Cc1ccn2c(C(=O)CSc3ccccc3)c(C)nc2c1	-4	2.9	3	-4	0	1
O=C(O)c1ccc(N/N=C/c2ccc(-c3ccccc3)cc2)cc1	186*	10*	8	14	6	0.9
Oc1c(Cl)cccc1C=Nc1cc(C(F)(F)F)ccc1N1CCCC1	5	0.89	24	-5	2	1.1
COc1ccc(S(=O)(=O)N2CCCOC2CNC(=O)C(=O)NCc2cccnc2)cc1 (stereo unspecified)	x	x	x	x	-6	x
Cc1ccc(C(=O)N/N=C\C=C\c2ccccc2[N+](=O)[O-])cn1	-22	1.2	33	1	3	1
Cc1cccc(/C(N)=N/OC(=O)c2ccc3c(c2)OCO3)c1	192*	4.3*	24	97*	34	0
SMILES	APP 5'UTR act	NF-kB expr up	PPC-1+TRAIL kill	FLuc inh counter	TRAIL sens C8	FLuc stim CS
O=S(=O)(/C(=C\c1ccc(C(F)(F)F)cc1)c1nc2ccccc2[nH]1)c1ccccc1	x	x	x	x	85*	x
COc1ccc(C2CC(c3c(O)cc(C)oc3=O)=NCCS2)c(OC)c1 (stereo unspecified)	-93	5.8*	20	38	78*	0.6
O=C(Nc1ccc2ccccc2n1)c1ccccc1	x	x	x	x	38	x
CC(C)CC(COCc1ccc(C(F)(F)F)cc1)N1CCN(C(=O)c2ccc(C(F)(F)F)cc2)CCC1=O (stereo unspecified)	20	3.9*	2	1	21	1
Cn1c(SCC(=O)c2ccc3c(c2)OCCO3)nnc1C1CC1	-17	1.3	5	-3	1	1
Cc1ccc(NC2=Nc3ccccc3CC2)cc1	179*	3.7*	-3	40	24	0.6
Cc1ccc(NC(=O)c2ccc(COc3ccccc3)o2)nc1	x	x	x	x	3	x
CC1(C)CC(=O)C=C(c2ccc(-c3ccc(OC(F)(F)F)cc3)cc2)C1=O	x	x	x	x	20	x
Brc1ccc(-c2nc(-c3ccccn3)no2)o1	92	2.7	41	74*	43	0.3
COc1ccc(C(=O)C[n+]2ccc3c(c2)nnn3-c2ccccc2)cc1	-11	1.1	-10	-4	8	1
O=C(/C=C/c1ccco1)Nc1ccc(-c2nc3ccccc3[nH]2)cc1	-86	1.5	11	-3	-38	1
CC(C)c1onc(C(=O)N2CCN(C(c3ccccc3)c3ccccc3)CC2)c1[N+](=O)[O-]	8	0.19	-7	4	91*	1
CCOC(=O)Nc1ccc(S(=O)(=O)N2CCOCC2)cc1	-7	1.1	13	0	-14	1

Screening results as filed in PubChem.
